Reference: ChEMBL document CHEMBL4513216, “Probing the Open Global Health Chemical Diversity Library for Multistage-Active Starting Points for Next-Generation Antimalarials” (ACS Infect Dis, 2020)

Experiment: Toxicity liver stage against HepG2, at 10uM
Type: cell-based
Set-up: test concentration 10 uM, cell line HepG2-A16-CD81EGFP
Conditions: human, HepG2-A16-CD81EGFP cells; read-out: INHIBITION
In short: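 Uninfected HepG2-A16-CD81EGFP cells, 3 × 10^3 per well, 1536-well, plated on prespotted compound at 10 μM final, parasite-free screening media added to match infected plates; puromycin 10 μM positive, DMSO 0.5% negative; run in parallel with 48 h PbLuc assay at 37 °C, 5% CO2; viability by CellTiter-Glo luminescence, normalized to controls.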

SMILES	cytotoxicity at 10 µM [%]
CCOCc1ccccc1NC(=O)NCC(c1cnn(C)c1)N(C)C (stereo unspecified)	3.96
Cc1ccc(CNCCCNS(C)(=O)=O)c(Br)c1	3.36
CN(CCNC(=O)Nc1nccs1)Cc1ccc(F)cc1	-1.32
Cc1cc(Cl)ccc1NCc1ccc(C(=O)N(C)C)[nH]1	7.31
CCCNC(=O)C(C)NC(=O)CCc1ccccc1Br (stereo unspecified)	14.5
CCn1cc2c(n1)C(COC)CN(Cc1ccccn1)C2 (stereo unspecified)	-3.73
Cc1ncc(-c2ccnc(NC3CC3)n2)c(-c2cccnc2)n1	-14.2
NC(=O)c1cccc(CC2CCN(C(=O)CCc3cccc(F)c3)C2)c1 (stereo unspecified)	-3.75
COCC(Nc1ncnc2c1CCNCC2)c1ccccn1 (stereo unspecified)	0.565
Cc1nc(CN2CC(=O)N(C)c3ccccc3C2=O)no1	-3.78
O=c1cc(N2CCCCC2)cnn1C[C@H](O)CO	2.04
Cc1nc(C)c(CC(=O)N2C[C@@H](C(=O)O)[C@H](c3ccccc3C)C2)s1	-120
CCCOC(=O)N1CCCC2(CCN(Cc3cccc(C#N)c3)C2)C1 (stereo unspecified)	-4.59
Nc1cc(-c2ccc(C(=O)O)cc2O)c2cc[nH]c2n1	10.3
O=C(CCn1cc(Cl)cn1)N1CCC2(CC1)OCCCC2O (stereo unspecified)	-135
Cc1nc(N)nc(N2CCOc3ccc(CO)cc3C2)c1C	4.23
Cc1cc(C)c2nc(CNC3CCNC3=O)cc(O)c2c1 (stereo unspecified)	5.92
N#Cc1cccc(C(=O)N2CCC3(CCC(=O)N(C4CC4)C3)CC2)c1	0.194
CCc1nc(NC2CC(=O)N(CC3CCCCC3)C2)ncc1C (stereo unspecified)	-4.55

SMILES	cytotoxicity at 10 µM [%]
CCC(C)N(Cc1ccsc1)C(=O)c1ccc(CO)cc1 (stereo unspecified)	4.26
CN1CCC2(CC1)CN(C(=O)c1cccc3cccnc13)CCN2C	1.54
CC[C@@]1(O)CCN(C(=O)c2ccc(CN3CCCCCC3)cc2)C[C@H]1O	8.44
O=C(c1ccc(S(=O)(=O)NCc2ccon2)cc1)N1CCOCC1	3.08
Cc1nn(CC(=O)O)c(C)c1NS(=O)(=O)c1cccc2ccccc12	-8.52
C[C@@H]1CN(C(=O)c2cc(COc3ccc4c(c3)OCO4)[nH]n2)C[C@H](C)O1	-6.37
Cn1ncc(NC(=O)c2noc3c2CCCC3)c1C(N)=O	5.8
O=C(c1ccc(F)cc1F)N1CC[C@H](O)[C@@H](N2CCOCC2)CC1	2.62
CC(C)CN1CCN(C(=O)CCn2cccn2)CC1	-5.45
O=C(O)c1cc(S(=O)(=O)N2CCOc3ccccc32)ccc1Br	-3.39
CC(O)CN1CCN(C(=O)c2cc(Cl)cc3cccnc23)CC1 (stereo unspecified)	-1.78
CCc1ccc(C(=O)NCc2ccnc(N3CCN(C)CC3)c2)o1	-9.07
CCc1ccc(C(=O)NC2CCc3nc(C)cn3C2)o1 (stereo unspecified)	-8.45
COC(=O)c1ccc(N2CCN(C(=O)c3ccc(O)nc3)C(C)C2)cc1 (stereo unspecified)	-4.5
COc1c(C)cnc(CN2CCOC(Cn3cncn3)C2)c1C (stereo unspecified)	-3.36
O=C1C(NS(=O)(=O)c2ccc(F)cc2F)CCN1Cc1ccccc1 (stereo unspecified)	-0.885
CCc1noc(C(C)N2CCC(C)CC2)n1 (stereo unspecified)	-7.6
COc1ccc(C(=O)N2CCCC(n3cc(C)cn3)C2)c(F)c1 (stereo unspecified)	-10.2
Cc1ncncc1C(=O)N1CCCC(n2cccn2)C1 (stereo unspecified)	-4.77

SMILES	cytotoxicity at 10 µM [%]
O=C(c1ccn(-c2ccccc2)n1)N1CCCC(n2cccn2)C1 (stereo unspecified)	-10.8
CCc1nc(CC(=O)N2CCCC2Cn2cccn2)cs1 (stereo unspecified)	-2.6
Cn1cc(C(=O)CC2CCCN2C(=O)c2cncc3ccccc23)cn1 (stereo unspecified)	4.11
CCN1CCC(NC(=O)CN2CCCC2Cn2nc(C)cc2C)CC1 (stereo unspecified)	-6.83
CCN1CCN(C(=O)NCCOc2ccc3c(c2)OCO3)CC1	-4.59
CCOc1ccccc1-c1noc(CN2CCCC(O)C2)n1 (stereo unspecified)	-3.85
CCOC(=O)CSc1nnc([C@@H](N)C(C)C)o1	0.979
FC(F)(F)c1nc(C2CCNCC2)no1	5.88
CO[C@@H]1CCN(c2nnc(C)s2)C[C@@H]1Cc1cccc(C)c1	11.8
CN(Cc1ccco1)Cc1cnc2n1CCN(c1ncccn1)CC2	-0.603
Cc1ccc2c(n1)N(CC(C)C)CCN(C(=O)Cc1ccccn1)C2	12.7
CC(C)CN1CCS(=O)(=O)[C@@H]2CCN(S(=O)(=O)CC(C)C)CC[C@@H]21	11.3
O=C(NCc1cccnc1)N1CCC2(CC(=O)N(c3ccsc3)C2)C1 (stereo unspecified)	-0.125
Cc1cccc(CN2C[C@@H](C)[C@@]3(CCN(CC(=O)N(C)C)C3=O)C2)c1	-0.979
CN1CCc2cc(C(=O)N(C)C)c(NCC3CC3)nc2CC1	7.8
CCO[C@@H]1CN(S(=O)(=O)c2cn(C)cn2)[C@@H]2CCCO[C@@H]21	-146
NC(=O)N1CCC2(CC1)CN(Cc1cccnc1)C(=O)CO2	3.63
CCC(=O)N1CC[C@@H]2[C@H](CC1)N(Cc1cccc(C)n1)CCS2(=O)=O	-1.31
